From ChEMBL document CHEMBL3739314, “Discovery of Nanomolar Dengue and West Nile Virus Protease Inhibitors Containing a 4-Benzyloxyphenylglycine Residue” (J Med Chem, 2015)
Active and inactive are the calls of the source. The calls are words filed in the database; no cut-off is given here.

Experiments:
[1] = biological target: Prothrombin (Homo sapiens) (UniProt P00734); test: Inhibition of thrombin (unknown origin) using Boc-Val-Pro-Arg-AMC as substrate at 25 uM preincubated with protein for 15 mins followed by substrate addition measured for 10 mins by continuous fluorimetric assay relative to control
[2] = Inhibition of Dengue virus serotype-2 NS2B-NS3 protease using 2-Abz-Nle-Lys-Arg-Arg-Ser-(3-NO2)-Tyr-NH2 as substrate preincubated with protein for 15 mins followed by substrate addition measured for 15 mins by FRET assay; set-up: species or system dengue virus type 2
Summary of the method: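 DENV-2 NS2B-NS3 linked construct at 30 nM (15 nM in some cases), same pH 9 Tris buffer, 15 min preincubation and FRET read-out. Eight inhibitor concentrations spanned 0–1, 0–2, 0–6 or 0–50 μM, with substrate at 50 μM. IC50 was fitted from triplicates.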

West Nile virus = test: Inhibition of West Nile virus NS2B-NS3 protease using 2-Abz-Gly-Leu-Lys-Arg-Gly-Gly-[…]-Tyr-NH2 as substrate at 50 uM preincubated with protein for 15 mins followed by substrate addition measured for 15 mins by FRET assay
Summary of the method: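 Linked WNV NS2B-NS3 protease (150 nM) was preincubated 15 min with inhibitor (50 μM final) in 50 mM Tris-HCl pH 9, 10% ethylene glycol, 0.0016% Brij 58. […] Percent inhibition was taken from the slope relative to the no-inhibitor control, in triplicate.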

Trypsin (Homo sapiens) = Trypsin (Homo sapiens) (UniProt P07477+P07478+P35030); test: Inhibition of trypsin (unknown origin) using Boc-Val-Pro-Arg-AMC as substrate at 25 uM preincubated with protein for 15 mins followed by substrate addition by continuous fluorimetric assay relative to control
[3] = Inhibition of West Nile virus NS2B-NS3 protease using 2-Abz-Gly-Leu-Lys-Arg-Gly-Gly-[…]-Tyr-NH2 as substrate preincubated with protein for 15 mins followed by substrate addition measured for 15 mins by FRET assay
Summary of the method: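 WNV NS2B-NS3 linked construct at 75 nM (40 nM in one case) in pH 9 Tris buffer, preincubated 15 min with eight inhibitor concentrations (ranges 0–1 up to 0–50 μM). Substrate was 50 μM, with FRET readout over 15 min. IC50 was fitted from triplicates.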

[4] = Retention time of compound by RP-HPLC analysis; type: physicochemical
dengue virus type 2 = test: Antiviral activity against Dengue virus serotype-2 infected in African green monkey Vero cells after 7 days by virus yield reduction assay; type: functional, organism-based
[5] = Cytotoxicity against human HuH7 cells infected with Dengue virus serotype-2 assessed as cell viability after 48 hrs by Cell-Titer-Glo luminescent viability assay; type: cell-based, Huh-7
Summary of the method: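 Huh-7 cells (10^4/well) were seeded in DMEM + 10% FBS overnight, then infected with WT DENV-2 (MOI 1) in the presence of compound, triplicate per concentration. After 48 h at 37 °C, medium was replaced with fresh DMEM and viability was read by CellTiter-Glo luminescence. CC50 was determined.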

| Compound | inhibition [1] | IC50 [2] [nM] | inhibition (West Nile virus) [%] | inhibition (Trypsin (Homo sapiens)) | IC50 [3] [nM] | Retention_time [4] [min] | EC50 (dengue virus type 2) [nM] | Ki [2] [nM] | Ki [3] [nM] | CC50 at 48 h [5] [nM] |
| --- | --- | --- | --- | --- | --- | --- | --- | --- | --- | --- |
| N=C(N)NCCC[C@H](NC(=O)c1cc2ccccc2s1)C(=O)N[C@@H](CCCCN)C(=O)N[C@@H](C(N)=O)c1ccc(OCc2c(Cl)cccc2Cl)cc1 | inactive | 183 | 95.9 | inactive | – | – | – | – | – | – |
| N=C(N)NCCC[C@H](NC(=O)c1cccs1)C(=O)N[C@@H](CCCCN)C(=O)N[C@@H](C(N)=O)c1ccc(OCc2ccc(F)cc2)cc1 | inactive | 61 | 101 | inactive | 216 | – | – | – | – | – |
| N=C(N)NCCC[C@H](NC(=O)c1cccs1)C(=O)N[C@@H](CCCCN)C(=O)N[C@@H](C(N)=O)c1ccc(OCc2ccc(C(F)(F)F)cc2)cc1 | inactive | 28 | 101 | inactive | 117 | 3.15 | 7060 | 19 | 93 | > 100000 |
| N=C(N)NCCC[C@H](NC(=O)c1cc2ccccc2s1)C(=O)N[C@@H](CCCCN)C(=O)N[C@@H](C(N)=O)c1ccc(OCc2ccccc2C(F)(F)F)cc1 | inactive | 243 | 93.1 | inactive | – | – | – | – | – | – |
| N=C(N)NCCC[C@H](NC(=O)c1ccsc1)C(=O)N[C@@H](CCCCN)C(=O)N[C@@H](C(N)=O)c1ccc(OCc2ccccc2)cc1 | < 30% | 179 | 98.2 | – | 490 | – | – | – | – | – |
| N#Cc1ccc(COc2ccc([C@@H](NC(=O)[C@H](CCCCN)NC(=O)[C@H](CCCNC(=N)N)NC(=O)c3ccccc3)C(N)=O)cc2)cc1 | < 30% | 399 | 99.9 | – | 213 | – | – | – | – | – |
| N=C(N)NCCC[C@H](NC(=O)C1CCC1)C(=O)N[C@@H](CCCCN)C(=O)N[C@@H](C(N)=O)c1ccc(OCc2ccccc2)cc1 | < 30% | 631 | 98 | – | 434 | – | – | – | – | – |
| COc1cccc(COc2ccc([C@@H](NC(=O)[C@H](CCCCN)NC(=O)[C@H](CCCNC(=N)N)NC(=O)c3ccccc3)C(N)=O)cc2)c1 | < 30% | 147 | 99 | – | 804 | – | – | – | – | – |
| N=C(N)NCCC[C@H](NC(=O)C1CC1)C(=O)N[C@@H](CCCCN)C(=O)N[C@@H](C(N)=O)c1ccc(OCc2ccccc2)cc1 | < 30% | 805 | 100 | – | 1660 | – | – | – | – | – |
| N=C(N)NCCC[C@H](NC(=O)c1ccc(Cl)s1)C(=O)N[C@@H](CCCCN)C(=O)N[C@@H](C(N)=O)c1ccc(OCc2ccc(Cl)cc2)cc1 | inactive | 111 | 99.6 | inactive | 371 | – | – | – | – | – |
| N=C(N)NCCC[C@H](NC(=O)c1cc2ccccc2s1)C(=O)N[C@@H](CCCCN)C(=O)N[C@@H](C(N)=O)c1ccc(OCc2ccc(C(F)(F)F)cc2)cc1 | inactive | 199 | 98.7 | inactive | 604 | 3.47 | 7060 | – | – | 56800 |
| N=C(N)NCCC[C@H](NC(=O)c1nccs1)C(=O)N[C@@H](CCCCN)C(=O)N[C@@H](C(N)=O)c1ccc(OCc2ccccc2)cc1 | < 30% | 99 | 98.8 | – | 158 | – | – | – | – | – |
| CC(C)(C)c1ccc(COc2ccc([C@@H](NC(=O)[C@H](CCCCN)NC(=O)[C@H](CCCNC(=N)N)NC(=O)c3sccc3Cl)C(N)=O)cc2)cc1 | inactive | 121 | 85.2 | inactive | – | – | – | – | – | – |
| N=C(N)NCCC[C@H](NC(=O)c1ccccc1)C(=O)N[C@@H](CCCCN)C(=O)N[C@@H](C(N)=O)c1ccc(OCc2ccc(Cl)c(Cl)c2)cc1 | < 30% | 177 | 97.8 | – | 615 | – | – | – | – | – |
| N=C(N)NCCC[C@H](NC(=O)c1cc2ccccc2s1)C(=O)N[C@@H](CCCCN)C(=O)N[C@@H](C(N)=O)c1ccc(OCc2ccccc2)cc1 | < 30% | 451 | 97.1 | – | – | 3.13 | 20400 | – | – | > 100000 |
| N=C(N)NCCC[C@H](NC(=O)c1cc2sccc2s1)C(=O)N[C@@H](CCCCN)C(=O)N[C@@H](C(N)=O)c1ccc(OCc2ccccc2C(F)(F)F)cc1 | inactive | 197 | 97.5 | inactive | – | – | – | – | – | – |

Further compounds by falling IC50 [2], results first:

| inhibition [1] | IC50 [2] [nM] | inhibition (West Nile virus) [%] | inhibition (Trypsin (Homo sapiens)) | IC50 [3] [nM] | Retention_time [4] [min] | EC50 (dengue virus type 2) [nM] | Compound | Ki [2] [nM] | Ki [3] [nM] | CC50 at 48 h [5] [nM] |
| --- | --- | --- | --- | --- | --- | --- | --- | --- | --- | --- |
| < 30% | 304 | 98.6 | – | 398 | – | – | N=C(N)NCCC[C@H](NC(=O)c1cc(-c2ccccc2)cs1)C(=O)N[C@@H](CCCCN)C(=O)N[C@@H](C(N)=O)c1ccc(OCc2ccccc2)cc1 | – | – | – |
| < 30% | 301 | 98.7 | – | 434 | – | – | N=C(N)NCCC[C@H](NC(=O)c1ccccc1C(F)(F)F)C(=O)N[C@@H](CCCCN)C(=O)N[C@@H](C(N)=O)c1ccc(OCc2ccccc2)cc1 | – | – | – |
| < 30% | 236 | 99.2 | – | 308 | – | – | N=C(N)NCCC[C@H](NC(=O)c1ccccc1)C(=O)N[C@@H](CCCCN)C(=O)N[C@@H](C(N)=O)c1ccc(OCc2ccc(Br)cc2)cc1 | – | – | – |
| inactive | 203 | 94.2 | inactive | – | 3.39 | 10500 | N=C(N)NCCC[C@H](NC(=O)c1cc2ccsc2s1)C(=O)N[C@@H](CCCCN)C(=O)N[C@@H](C(N)=O)c1ccc(OCc2ccc(C(F)(F)F)cc2)cc1 | – | – | 48500 |
| inactive | 170 | 93.8 | inactive | – | – | – | N=C(N)NCCC[C@H](NC(=O)c1cc2sccc2s1)C(=O)N[C@@H](CCCCN)C(=O)N[C@@H](C(N)=O)c1ccc(OCc2ccc(Cl)cc2)cc1 | – | – | – |
| inactive | 158 | 99.2 | inactive | 785 | 3.28 | 5330 | N=C(N)NCCC[C@H](NC(=O)c1cc2sccc2s1)C(=O)N[C@@H](CCCCN)C(=O)N[C@@H](C(N)=O)c1ccc(OCc2c(Cl)cccc2Cl)cc1 | – | – | 34300 |
| inactive | 157 | 94.1 | inactive | 15900 | – | – | CC(C)(C)c1ccc(COc2ccc([C@@H](NC(=O)[C@H](CCCCN)NC(=O)[C@H](CCCNC(=N)N)NC(=O)c3cc4sccc4s3)C(N)=O)cc2)cc1 | – | – | – |
| inactive | 148 | 99.4 | 59% | 487 | – | – | N=C(N)NCCC[C@H](NC(=O)c1cccs1)C(=O)N[C@@H](CCCCN)C(=O)N[C@@H](C(N)=O)c1ccc(OCC(=O)c2ccc(Br)cc2)cc1 | – | – | – |
| inactive | 129 | 98 | inactive | 221 | – | – | N=C(N)NCCC[C@H](NC(=O)c1cc(-c2ccccc2)cs1)C(=O)N[C@@H](CCCCN)C(=O)N[C@@H](C(N)=O)c1ccc(OCc2c(Cl)cccc2Cl)cc1 | – | – | – |
| inactive | 120 | 99.3 | inactive | 821 | – | – | N=C(N)NCCC[C@H](NC(=O)c1sccc1Cl)C(=O)N[C@@H](CCCCN)C(=O)N[C@@H](C(N)=O)c1ccc(OCc2ccc(Cl)cc2)cc1 | – | – | – |
| inactive | 71 | 99.2 | inactive | 150 | – | – | N=C(N)NCCC[C@H](NC(=O)c1cccs1)C(=O)N[C@@H](CCCCN)C(=O)N[C@@H](C(N)=O)c1ccc(OCc2ccc(Br)cc2)cc1 | – | – | – |
| inactive | 50 | 99.1 | inactive | 166 | – | – | N=C(N)NCCC[C@H](NC(=O)c1nccs1)C(=O)N[C@@H](CCCCN)C(=O)N[C@@H](C(N)=O)c1ccc(OCc2c(Cl)cccc2Cl)cc1 | – | – | – |
| inactive | 47 | 100 | inactive | 273 | – | – | COc1cccc(COc2ccc([C@@H](NC(=O)[C@H](CCCCN)NC(=O)[C@H](CCCNC(=N)N)NC(=O)c3nccs3)C(N)=O)cc2)c1 | – | – | – |
